# Assay results collected from several papers.
# Protocols differ between the studies behind these lines.
# Target: Serine/threonine-protein kinase NIM1 (NIM1K, Homo sapiens, UniProt Q8IY84)
Compound,effect on,method,concentration,remaining binding
N[C@@H]1CCN(c2nccc(-c3cnn4ncccc34)n2)C1,binding,,1 µM,79%
Cc1cnc(Nc2ccc(C(=O)N3CCC(N4CCCC4)CC3)cc2)nc1-c1cc2ccccc2s1,binding,competition with immobilised ligand,1 µM,22%
CO[C@@H](C)c1c(Nc2ccc([C@H](N(C)C(=O)C3CCS(=O)(=O)CC3)C(F)(F)F)cc2)cnc2cc(Cl)nn12,cell-free assay,competition with immobilised ligand,1 µM,79%
Cc1cnn2ncc(-c3ccnc(N(C)C)n3)c2c1,binding,,1 µM,92%
Nc1ncc2c(n1)-c1c([nH]c3ccc(C#CC4CC4)cc13)CCCC2,binding,competition with immobilised ligand,1 µM,61%
COc1cnc(Nc2cccc(S(N)(=O)=O)c2)nc1N1CCN(c2ccccc2)C(=O)C1,binding,competition with immobilised ligand,1 µM,87%
CN(C)c1nccc(-c2cnn3ncccc23)n1,binding,,1 µM,52%
O=C(Nc1cccnn1)N1CCC(=Cc2cccc(Oc3ccc(C(F)(F)F)cn3)c2)CC1,cell-free assay,competition with immobilised ligand,1 µM,100%
O=C(NCCCN1CCOCC1)c1ccc(Nc2nccc(-c3cc4ccccc4s3)n2)cc1,binding,competition with immobilised ligand,1 µM,86%
C[C@@H]1CN(c2cc(-c3nn(C)c4ccc(OC5(C)CC5)cc34)ncn2)C[C@H](C)O1,cell-free assay,competition with immobilised ligand,1 µM,74%
C[C@@H](c1ccc(-n2cnc3c(N)ncnc32)cc1)N1CCc2nn(C)c(Cc3ccccc3)c2C1=O,binding,competition with immobilised ligand,0.1 µM,67%
CN(C)c1ncc(F)c(-c2cnn3ncccc23)n1,binding,,1 µM,69%
O=C(c1ccc(Nc2ncc(Cl)c(-c3ccc(Cl)s3)n2)cc1)N1CCC(N2CCCC2)CC1,binding,competition with immobilised ligand,1 µM,6.3%
Cc1nc(C2CCN(C(=O)c3ccc(OC(F)(F)F)cc3N)CC2)c2ncc(N3CCN(C)CC3)cc2n1,cell-free assay,competition with immobilised ligand,1 µM,89%
CCN1CCN(Cc2ccc(C(=O)Nc3ccc(C)c(Oc4ccc5c(c4)CC(=O)N5)c3)cc2C(F)(F)F)CC1,binding,competition with immobilised ligand,1 µM,100%
O=C(NCC1CCOCC1)c1n[nH]cc1NC(=O)c1c(F)cccc1F,binding,competition with immobilised ligand,1 µM,97%
CC1=C(C#N)[C@@H](c2ccc3[nH]nc(C)c3c2)C(C#N)=C(c2ccc(Cl)cc2)N1,cell-free assay,competition with immobilised ligand,1 µM,100%
C[C@H]1CCN(c2nccc(-c3cnn4ncccc34)n2)C1,binding,,1 µM,82%
CC(=O)C1=C(C)N(c2cccc(C(F)(F)F)c2)C(=O)N[C@@H]1c1ccc(C#N)nc1,cell-free assay,competition with immobilised ligand,1 µM,83.5%
F[C@@H]1CCN(c2nccc(-c3cnn4ncccc34)n2)C1,binding,,1 µM,100%
CS(=O)(=O)N1CCCC(NC(=O)[C@H](CCC2CCCCC2)NC(=O)c2ccc(CNC(=O)c3cnc4ccccn34)cc2)C1 (stereo partly shown),cell-free assay,competition with immobilised ligand,0.1 µM,64%
c1cncc(-c2cccc(Nc3nccc(NC4CCCCC4)n3)c2)c1,binding,competition with immobilised ligand,10 µM,88%
